What was measured:
Rattus norvegicus [1] = assay: Apparent clearance in Sprague-Dawley rat at 25 mg/kg administered via oral gavage measured up to 72 hrs by LC/MS analysis; assay type: ADME, organism-based; conditions: in vivo, iv, 5 mg/kg, in the assay text read “5 mg/kg administered intravenously” for “25 mg/kg administered via oral gavage”
Method in brief: (§1)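 Male Sprague-Dawley rats, 4–6 weeks old, acclimatised 1 week, were dosed iv at 5 mg/kg or by oral gavage at 25 mg/kg. Vehicle was 2% DMSO, 4% EtOH, 4% castor oil, 90% H2O. Blood was drawn by orbital sinus puncture from 2 min to 72 h into heparinized tubes. Plasma was assayed by LC/MS with propranolol as internal standard. Three animals per group.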

[2] = AUC (0 to infinity) in Sprague-Dawley rat at 5 mg/kg, iv measured up to 72 hrs by LC/MS analysis; assay type: ADME, organism-based; set-up: dose 5 mg/kg, time infinity, route intravenous; conditions: in vivo; method in brief: as §1
[3] = Oral bioavailability in Sprague-Dawley rat at 25 mg/kg administered via gavage measured up to 72 hrs by LC/MS analysis; assay type: ADME, organism-based; conditions: in vivo; method in brief: as §1
[4] = target: Macrophage colony-stimulating factor 1 receptor (Homo sapiens, UniProt P07333); assay: Inhibition of recombinant human His-tagged CSF1R cytoplasmic domain (538 to 910 residues) expressed in baculovirus using tyr4 peptide as substrate after 1 hr by FRET-based Z'-Lyte assay
Chain of Macrophage colony-stimulating factor 1 receptor (P07333 whole entry, the tested form may be a part): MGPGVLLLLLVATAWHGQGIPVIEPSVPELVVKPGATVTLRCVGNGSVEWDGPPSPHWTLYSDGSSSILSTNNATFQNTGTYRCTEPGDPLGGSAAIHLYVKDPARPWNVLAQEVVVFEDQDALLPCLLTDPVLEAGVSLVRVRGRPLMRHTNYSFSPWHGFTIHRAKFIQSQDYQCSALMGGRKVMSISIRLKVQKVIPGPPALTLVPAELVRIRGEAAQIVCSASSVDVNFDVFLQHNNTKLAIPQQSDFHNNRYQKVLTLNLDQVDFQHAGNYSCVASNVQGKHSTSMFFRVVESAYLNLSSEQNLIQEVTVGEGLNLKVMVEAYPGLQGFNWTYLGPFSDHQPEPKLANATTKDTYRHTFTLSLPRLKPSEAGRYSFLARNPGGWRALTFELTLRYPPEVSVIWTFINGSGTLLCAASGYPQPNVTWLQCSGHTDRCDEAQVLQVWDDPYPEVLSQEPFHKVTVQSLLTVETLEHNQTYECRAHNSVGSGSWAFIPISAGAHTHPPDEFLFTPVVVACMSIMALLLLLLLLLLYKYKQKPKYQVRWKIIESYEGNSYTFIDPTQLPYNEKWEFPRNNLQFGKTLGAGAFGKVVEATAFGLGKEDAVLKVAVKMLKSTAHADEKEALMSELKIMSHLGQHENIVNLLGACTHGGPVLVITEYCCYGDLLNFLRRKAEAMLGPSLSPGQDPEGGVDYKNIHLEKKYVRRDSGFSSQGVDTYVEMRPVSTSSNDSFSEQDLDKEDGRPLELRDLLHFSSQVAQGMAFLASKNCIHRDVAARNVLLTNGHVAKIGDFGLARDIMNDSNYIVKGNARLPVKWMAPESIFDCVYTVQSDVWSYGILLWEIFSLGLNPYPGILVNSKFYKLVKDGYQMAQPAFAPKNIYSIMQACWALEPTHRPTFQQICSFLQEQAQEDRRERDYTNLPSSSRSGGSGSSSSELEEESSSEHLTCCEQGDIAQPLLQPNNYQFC
Method in brief: (§2)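 Z′-Lyte FRET assay with CSF1R or EGFR and 2 μM Tyr4 peptide substrate in 1× kinase buffer. ATP was supplied as a 100 μM solution, a stock and not the final concentration. Compounds were 3-fold serially diluted in DMSO. Reaction ran 1 h at room temperature, followed by 1 h development and a stop reagent. Phospho-peptide, no-ATP and DMSO controls were included. IC50 by curve fitting; mean of at least three independent experiments.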

[5] = Half life in Sprague-Dawley rat at 5 mg/kg, iv measured up to 72 hrs by LC/MS analysis; assay type: ADME, organism-based; conditions: in vivo; method in brief: as §1
Rattus norvegicus [6] = assay: AUC (0 to infinity) in Sprague-Dawley rat at 25 mg/kg administered via oral gavage measured up to 72 hrs by LC/MS analysis; assay type: ADME, organism-based; set-up: dose 25 mg/kg, route oral, time infinity; conditions: in vivo; method in brief: as §1
[7] = Half life in Sprague-Dawley rat at 25 mg/kg administered via oral gavage measured up to 72 hrs by LC/MS analysis; assay type: ADME, organism-based; conditions: in vivo; method in brief: as §1
Homo sapiens = organism: Homo sapiens; assay: Selectivity ratio of IC50 for recombinant human wild type GST-tagged EGFR cytoplasmic domain (668 to 1210 residues) expressed in baculovirus to IC50 for recombinant human His-tagged CSF1R cytoplasmic domain (538 to 910 residues) expressed in baculovirus; method in brief: as §2
[8] = target: Epidermal growth factor receptor (Homo sapiens, UniProt P00533); assay: Inhibition of recombinant human wild type GST-tagged EGFR cytoplasmic domain (668 to 1210 residues) expressed in baculovirus using tyr4 peptide as substrate after 1 hr by FRET-based Z'-Lyte assay
Chain of Epidermal growth factor receptor (P00533 whole entry, the tested form may be a part): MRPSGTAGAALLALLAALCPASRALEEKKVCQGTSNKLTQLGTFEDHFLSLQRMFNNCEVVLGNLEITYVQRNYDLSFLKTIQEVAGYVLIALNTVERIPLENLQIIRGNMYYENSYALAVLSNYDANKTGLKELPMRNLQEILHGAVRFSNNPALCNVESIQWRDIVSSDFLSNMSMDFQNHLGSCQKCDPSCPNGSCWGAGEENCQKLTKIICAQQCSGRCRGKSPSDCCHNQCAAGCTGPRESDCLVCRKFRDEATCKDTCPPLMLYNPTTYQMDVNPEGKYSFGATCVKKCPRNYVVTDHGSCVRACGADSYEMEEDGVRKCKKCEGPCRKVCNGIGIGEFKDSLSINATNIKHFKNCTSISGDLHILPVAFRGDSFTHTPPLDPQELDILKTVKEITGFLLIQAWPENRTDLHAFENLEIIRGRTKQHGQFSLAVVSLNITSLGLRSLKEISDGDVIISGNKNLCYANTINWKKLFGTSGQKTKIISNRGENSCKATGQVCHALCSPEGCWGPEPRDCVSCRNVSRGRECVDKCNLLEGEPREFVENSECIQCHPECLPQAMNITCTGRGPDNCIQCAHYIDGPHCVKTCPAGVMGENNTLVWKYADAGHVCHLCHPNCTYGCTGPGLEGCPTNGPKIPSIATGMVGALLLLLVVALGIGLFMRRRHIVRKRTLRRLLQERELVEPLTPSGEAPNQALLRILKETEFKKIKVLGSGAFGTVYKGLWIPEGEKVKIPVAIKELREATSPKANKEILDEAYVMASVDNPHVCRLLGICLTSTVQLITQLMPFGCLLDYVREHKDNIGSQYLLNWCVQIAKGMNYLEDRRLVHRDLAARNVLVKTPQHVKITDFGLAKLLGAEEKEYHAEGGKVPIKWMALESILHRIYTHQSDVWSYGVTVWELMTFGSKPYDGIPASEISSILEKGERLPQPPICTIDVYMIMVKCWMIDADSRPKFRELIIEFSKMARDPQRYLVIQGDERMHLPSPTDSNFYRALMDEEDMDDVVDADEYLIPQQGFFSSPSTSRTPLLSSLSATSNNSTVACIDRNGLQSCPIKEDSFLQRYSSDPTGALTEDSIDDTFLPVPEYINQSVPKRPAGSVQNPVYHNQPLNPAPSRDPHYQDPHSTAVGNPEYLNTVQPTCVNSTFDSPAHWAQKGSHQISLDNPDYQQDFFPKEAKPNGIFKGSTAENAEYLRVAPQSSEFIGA

[9] = Cmax in Sprague-Dawley rat at 25 mg/kg administered via oral gavage measured up to 72 hrs by LC/MS analysis; assay type: ADME, organism-based; set-up: dose 25 mg/kg, route oral; conditions: in vivo; method in brief: as §1

| CL(app) (Rattus norvegicus [1]) [mL/min/kg] | AUC(0-inf) [2] [ng·h/mL] | bioavailability [3] [%] | IC50 [4] [nM] | half-life [5] [h] | AUC (Rattus norvegicus [6]) [ng·h/mL] | half-life [7] [h] | Ratio IC50 (Homo sapiens) | IC50 [8] [nM] | Cmax [9] [ng/mL] | SMILES |
| --- | --- | --- | --- | --- | --- | --- | --- | --- | --- | --- |
| 44 | 1900 | 17.1 | 2 | 2.3 | 1630 | 1.6 | 99 to 200 | 362 | 396 | CCC(=O)N1CC[C@H](N2C(=O)N(c3cc(OC)ccc3F)Cc3cnc(Nc4ccc(N5CCN(C)CC5)c(C)c4)nc32)C1 |
| 30.7 | 2770 | 38.6 | 2.1 | 3.48 | 5311 | 1.89 | – | – | 988 | CCC(=O)N1CC[C@H](N2C(=O)N(c3cc(OC)ccc3Cl)Cc3cnc(Nc4ccc(N5CCN(C)CC5)c(C)c4)nc32)C1 |

— ChEMBL document CHEMBL4033795, “Design, Synthesis, and Structure-Activity Relationship Study of 2-Oxo-3,4-dihydropyrimido[4,5- d]pyrimidines as New Colony Stimulating Factor 1 Receptor (CSF1R) Kinase Inhibitors” (J Med Chem, 2018)
